Measurements taken from ChEMBL document CHEMBL1125654, “New inhibitors of human renin that contain novel replacements at the P2 site” (J Med Chem, 1991).

Key:
[1] = Partition coefficient (logD7.4); details: octanol/water
Renin [2] = biological target: T1, Renin (Homo sapiens, UniProt P00797); assay: Inhibitory activity against monkey plasma renin.; type: cell-free, Cercopithecidae; details: target entry is the homologue from another species
T1 sequence (P00797 whole entry): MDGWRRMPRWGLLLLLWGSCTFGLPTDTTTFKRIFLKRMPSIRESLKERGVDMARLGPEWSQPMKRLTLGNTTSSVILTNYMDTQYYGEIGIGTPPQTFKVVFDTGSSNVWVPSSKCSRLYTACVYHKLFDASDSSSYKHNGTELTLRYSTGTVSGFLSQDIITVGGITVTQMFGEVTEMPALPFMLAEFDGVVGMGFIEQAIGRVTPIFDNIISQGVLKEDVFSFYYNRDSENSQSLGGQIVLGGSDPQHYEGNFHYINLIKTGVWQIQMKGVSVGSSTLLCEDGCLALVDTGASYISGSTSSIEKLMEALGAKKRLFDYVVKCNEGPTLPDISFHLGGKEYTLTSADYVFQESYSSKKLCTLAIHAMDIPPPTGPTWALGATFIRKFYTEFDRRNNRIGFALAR
Outline: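 Plasma from salt-depleted, furosemide-treated monkeys (native renin and angiotensinogen) incubated with maleate buffer (pH 6.0), PMSF and inhibitor in DMSO for 60 min at 37 °C. Plasma renin activity was 3–8 ng AI/mL per h. Percent inhibition was taken vs DMSO vehicle tubes, and IC50 from six concentrations by nonlinear regression.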

Renin [3] = biological target: T1, Renin; assay: Inhibitory activity against human plasma renin; type: cell-free
Cathepsin D = biological target: T2, Cathepsin D (Bos taurus, UniProt P80209); assay: Inhibitory activity against bovine cathepsin D was determined
T2 sequence (P80209 whole entry): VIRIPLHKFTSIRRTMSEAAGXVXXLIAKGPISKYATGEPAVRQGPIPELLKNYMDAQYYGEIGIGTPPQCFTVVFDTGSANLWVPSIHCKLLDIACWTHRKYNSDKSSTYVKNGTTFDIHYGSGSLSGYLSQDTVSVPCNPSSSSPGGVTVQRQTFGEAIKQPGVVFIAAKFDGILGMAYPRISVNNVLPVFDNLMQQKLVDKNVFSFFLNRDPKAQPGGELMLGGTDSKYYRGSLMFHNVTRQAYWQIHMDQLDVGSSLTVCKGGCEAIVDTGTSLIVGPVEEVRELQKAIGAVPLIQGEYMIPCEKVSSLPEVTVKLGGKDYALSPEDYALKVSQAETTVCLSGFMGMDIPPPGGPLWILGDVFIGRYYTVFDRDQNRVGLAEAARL
Outline: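 Bovine cathepsin D activity assayed in duplicate as hydrolysis of bovine hemoglobin (2× crystallized) at pH 3.2, 37 °C. Net absorbance at 280 nm read in acid-precipitated supernatants of inhibited vs uninhibited controls. IC50 from six inhibitor concentrations by nonlinear regression.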

| Structure (SMILES) | logD ([1]; pH 7.4, logD) | IC50 (Renin [2]) [nM] | IC50 (Renin [3]) [nM] | IC50 (Cathepsin D) [nM] | logD ([1]; pH 7.4) |
| --- | --- | --- | --- | --- | --- |
| CC(C)(C)OC(=O)NCC#CCC(NC(=O)C(Cc1ccccc1)NS(=O)(=O)N1CCOCC1)C(=O)NC(CC1CCCCC1)[C@@H](O)CC(=O)N1CCOC(CCN)C1 (stereo in doubt; 61b) | 3.13 | 700 |  |  |  |
| CCC(C)CNC(=O)C[C@H](O)C(CC(C)C)NC(=O)C(CCCCN)NC(=O)C(Cc1cccc2ccccc12)Cc1cccc2ccccc12 (stereo not given in full) | 5.25 | 3490 | 2580 |  |  |
| CCC(C)CNC(=O)C[C@H](O)C(CC1CCCCC1)NC(=O)C(CCCC/N=C(/S)NC)NC(=O)C(Cc1cccc2ccccc12)Cc1cccc2ccccc12 (stereo not given in full) | 6.63 | 47 |  | 3200 |  |
| CCC(C)CNC(=O)C[C@H](O)C(CC(C)C)NC(=O)C(CCCn1cccc1)NC(=O)C(Cc1cccc2ccccc12)Cc1cccc2ccccc12 (stereo not given in full) | 7.09 | 390 | 540 |  |  |
| CNC(=S)NCCCCC(NC(=O)C(Cc1cccc2ccccc12)Cc1cccc2ccccc12)C(=O)NC(CC(C)C)[C@@H](O)CC(=O)N(C)OC (stereo not given in full) | 4.83 | 10600 |  |  |  |
| CS/C(=N\CCCCC(NC(=O)C(CC(=O)N1CCOCC1)Cc1cccc2ccccc12)C(=O)NC(CC(C)C)[C@@H](O)CC(=O)N1CCOC(CCN)C1)NC#N (stereo not given in full) | 1.68 | 350 |  |  |  |
| CC(C)CC(NC(=O)C(CCCC/N=C(/N)N[N+](=O)[O-])NC(=O)C(Cc1cccc2ccccc12)Cc1cccc2ccccc12)[C@@H](O)CC(=O)N1CCOC(CCN)C1 (stereo not given in full) |  | 40 | 45 |  | 4.09 |
| N=C(NCC#CCC(NC(=O)C(Cc1cccc2ccccc12)Cc1cccc2ccccc12)C(=O)NC(CC1CCCCC1)[C@@H](O)CC(=O)N1CCOC(CCN)C1)N[N+](=O)[O-] (stereo not given in full) |  | 12 |  |  | 4.73 |
| CCC(C)CNC(=O)C[C@H](O)C(CC(C)C)NC(=O)C(CCCCNC(N)=O)NC(=O)C(Cc1cccc2ccccc12)Cc1cccc2ccccc12 (stereo not given in full) | 5.31 | 89 | 50 |  |  |
| CC(C)CC(NC(=O)C[C@H](O)C(CC(C)C)NC(=O)C(CCCCNC(=O)OCc1ccccc1)NC(=O)C(Cc1cccc2ccccc12)Cc1cccc2ccccc12)C(=O)NCc1ccccc1 (stereo not given in full) | 7.69 | 8000 | 2900 |  |  |
| CCC(C)CNC(=O)C[C@H](O)C(CC(C)C)NC(=O)C(CCCCn1cccc1)NC(=O)C(Cc1cccc2ccccc12)Cc1cccc2ccccc12 (stereo not given in full) | 7.21 | 144 | 87 |  |  |

The next lines start with results.

| logD ([1]; pH 7.4, logD) | IC50 (Renin [2]) [nM] | IC50 (Renin [3]) [nM] | IC50 (Cathepsin D) [nM] | Structure (SMILES) | logD ([1]; pH 7.4) |
| --- | --- | --- | --- | --- | --- |
| 5.51 | 41 | 19 |  | CCC(C)CNC(=O)C[C@H](O)C(CC(C)C)NC(=O)C(CCCCNC(=NC#N)SC)NC(=O)C(Cc1cccc2ccccc12)Cc1cccc2ccccc12 (stereo not given in full) |  |
| 2.9 | 3.3 |  |  | C/N=C(\S)NCC#CCC(NC(=O)C(Cc1ccccc1)NS(=O)(=O)N1CCOCC1)C(=O)NC(CC1CCCCC1)[C@@H](O)CC(=O)N1CCOC(CCN)C1 (stereo not given in full) |  |
|  | 11 |  |  | CC(C)(C)OC(=O)NCC#CCC(NC(=O)C(Cc1ccccc1)NS(=O)(=O)N1CCOCC1)C(=O)NC(CC1CCCCC1)[C@@H](O)CC(=O)N1CCOC(CCN)C1 (stereo in doubt; 61a) | 3.96 |
| 5.41 | 39 | 40 |  | CCC(C)CNC(=O)C[C@H](O)C(CC(C)C)NC(=O)C(CCCCCNC(=S)NC)NC(=O)C(Cc1cccc2ccccc12)Cc1cccc2ccccc12 (stereo not given in full) |  |
| 5.63 | 44 | 29 |  | CCC(C)CNC(=O)C[C@H](O)C(CC(C)C)NC(=O)C(CCCCNC(=O)NC)NC(=O)C(Cc1cccc2ccccc12)Cc1cccc2ccccc12 (stereo not given in full) |  |
| 2.25 | 5 | 5.4 |  | NCCC1CN(C(=O)C[C@H](O)C(CC2CCCCC2)NC(=O)C(Cc2c[nH]cn2)NC(=O)C(Cc2ccccc2)NS(=O)(=O)N2CCOCC2)CCO1 (stereo not given in full) |  |
| 5.64 | 44 | 48 |  | CCC(C)CNC(=O)C[C@H](O)C(CC(C)C)NC(=O)C(CCCCCCN=C(S)NC)NC(=O)C(Cc1cccc2ccccc12)Cc1cccc2ccccc12 (stereo not given in full) |  |
| 2.12 | 0.5 |  |  | CC(=O)NCC#CCC(NC(=O)C(Cc1ccccc1)NS(=O)(=O)N1CCOCC1)C(=O)NC(CC1CCCCC1)[C@@H](O)CC(=O)N1CCOC(CCN)C1 (stereo not given in full) |  |
